Assay results reported in ChEMBL document CHEMBL1833950, “Inhibition of steroid sulfatase with 4-substituted estrone and estradiol derivatives” (Bioorg Med Chem, 2011).
The source made the active and inactive calls. No cut-off for these calls is given here.

How the values were obtained:
[1] = target: T1, Steryl-sulfatase (Homo sapiens) (UniProt P08842); experiment: Inhibition of human steroid sulfatase using 4-methylumbelliferyl sulfate substrate at 50 uM by fluorescence assay
T1 sequence (whole entry): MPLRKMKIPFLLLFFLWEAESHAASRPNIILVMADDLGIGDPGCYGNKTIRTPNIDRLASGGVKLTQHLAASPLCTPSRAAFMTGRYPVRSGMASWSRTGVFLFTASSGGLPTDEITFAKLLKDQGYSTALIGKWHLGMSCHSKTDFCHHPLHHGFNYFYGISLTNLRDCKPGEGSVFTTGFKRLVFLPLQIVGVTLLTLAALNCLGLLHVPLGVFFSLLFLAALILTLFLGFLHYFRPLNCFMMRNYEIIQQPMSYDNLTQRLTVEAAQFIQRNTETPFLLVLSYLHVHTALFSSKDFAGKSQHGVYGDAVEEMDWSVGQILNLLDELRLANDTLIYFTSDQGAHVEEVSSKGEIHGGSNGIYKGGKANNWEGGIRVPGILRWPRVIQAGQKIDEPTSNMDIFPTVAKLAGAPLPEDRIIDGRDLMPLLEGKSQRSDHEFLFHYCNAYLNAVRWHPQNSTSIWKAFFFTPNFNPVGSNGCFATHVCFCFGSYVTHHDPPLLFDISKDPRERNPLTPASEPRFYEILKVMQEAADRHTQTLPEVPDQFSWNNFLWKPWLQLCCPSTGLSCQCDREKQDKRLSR

[2] = target: T1, Steryl-sulfatase (Homo sapiens); experiment: Inhibition of human steroid sulfatase using 4-methylumbelliferyl sulfate substrate at 1 uM after 60 mins by fluorescence assay
[3] = target: T1, Steryl-sulfatase (Homo sapiens); experiment: Reversible inhibition of human steroid sulfatase using 4-methylumbelliferyl sulfate substrate assessed as enzyme activity recovery at 1 uM after 60 mins by fluorescence assay; design: scale not given: the % may be the effect or the level left
Outline: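 Aliquots are assayed with 4 mM 4-MUS at 0 and 60 min. The rest is dialysed against 0.1 M Tris-HCl pH 7.0, 0.1% Triton X-100, with activity measured at 540, 1020 and 1500 min. Triplicates, with an inhibitor-free control.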

[4] = target: T1, Steryl-sulfatase (Homo sapiens); experiment: Inhibition of human steroid sulfatase using 4-methylumbelliferyl sulfate as substrate at 10 uM by fluorescence assay
[5] = target: T1, Steryl-sulfatase (Homo sapiens); experiment: (§1) Inhibition of human steroid sulfatase using 4-methylumbelliferyl sulfate substrate after 10 mins by fluorescence assay
Outline: (§2)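 Inhibitor is added in DMSO/Tris (1:1) and the reaction is started with enzyme. 4-MUS is 200 µM final. 4-Methylumbelliferone fluorescence (ex 360/em 460 nm) is followed for 10 min at 25 °C. Triplicates; percent activity is taken versus an inhibitor-free control and IC50 derived.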

[6] = target: T1, Steryl-sulfatase (Homo sapiens); experiment: (§3) Inhibition of human steroid sulfatase using 4-methylumbelliferyl sulfate substrate after 5 mins by Kitz-Wilson plot analysis
[7] = target: T1, Steryl-sulfatase (Homo sapiens); experiment: Ratio of Kinact to Ki for human steroid sulfatase after 5 mins by Kitz-Wilson plot analysis
Steryl-sulfatase [8] = target: T2, Steryl-sulfatase (Homo sapiens, UniProt P08842); experiment: Inhibition of human steroid sulfatase using 4-methylumbelliferyl sulfate substrate over 50 mins by Kitz-Wilson plot analysis
T2 sequence (P08842 whole entry): T1 sequence (whole entry)

Steryl-sulfatase [9] = target: T2, Steryl-sulfatase; experiment: Time-dependent inhibition of human steroid sulfatase using 4-methylumbelliferyl sulfate substrate by Kitz-Wilson plot analysis
Steryl-sulfatase [10] = target: T2, Steryl-sulfatase; experiment: as §1; outline: as §2
Steryl-sulfatase [11] = target: T2, Steryl-sulfatase; experiment: Inhibition of human purified steroid sulfatase; outline: as §2
Steryl-sulfatase [12] = target: T2, Steryl-sulfatase; experiment: as §3
Steryl-sulfatase [13] = target: T2, Steryl-sulfatase; experiment: Non-Competitive inhibition of human steroid sulfatase using 4-methylumbelliferyl sulfate substrate by Lineweaver-Burk plot analysis
[14] = Aqueous solubility of the compound; assay type: physicochemical; conditions: buffer
Steryl-sulfatase [15] = target: T2, Steryl-sulfatase; experiment: Mixed type inhibition of human steroid sulfatase using 4-methylumbelliferyl sulfate substrate by Lineweaver-Burk plot analysis
[16] = target: T1, Steryl-sulfatase (Homo sapiens); experiment: Inhibition of human steroid sulfatase using 4-methylumbelliferyl sulfate substrate at 10 uM after 60 mins by fluorescence assay
[17] = target: T1, Steryl-sulfatase (Homo sapiens); experiment: Reversible inhibition of human steroid sulfatase using 4-methylumbelliferyl sulfate as substrate at 50 uM after 10 mins by fluorescence assay

In the case of `C[C@]12CC[C@@H]3c4ccc(O)c(N)c4CC[C@H]3[C@@H]1CC[C@@H]2O`, the inhibition [1] is reported as 43%.
In the case of `C[C@]12CC[C@@H]3c4ccc(O)c(C=O)c4CC[C@H]3[C@@H]1CC[C@@]2(O)Cc1ccccc1`, the inhibition [2] is reported as 95%, the Activity [3] is reported as 14% and the “Inhibition activity (active/inactive)” value [4] is reported as “Active”. The inhibition [5] was “Dose-dependent effect”, the Kinact [6] was 0.021 min⁻¹ and the Ratio [7] was 2.3 ×10⁵ /M/min. The Ki (Steryl-sulfatase [8]) was 85 nM and the Ki (Steryl-sulfatase [9]) was 85 nM.
In the case of `C[C@]12CC[C@@H]3c4ccc(O)c(CN)c4CC[C@H]3[C@@H]1CC[C@@H]2O`, the inhibition [1] is reported as 4%.
`C[C@]12CC[C@@H]3c4ccc(O)c(C#N)c4CC[C@H]3[C@@H]1CCC2=O` showed an IC50 (Steryl-sulfatase [10]) of 6700 nM.
`C=Cc1c(O)ccc2c1CC[C@@H]1[C@@H]2CC[C@]2(C)C(=O)CC[C@@H]12` showed an inhibition [1] of 45%.
In the case of `C[C@]12CC[C@@H]3c4ccc(O)c(C=O)c4CC[C@H]3[C@@H]1CCC2=O`, the Activity [3] is reported as 2%, the Ki (Steryl-sulfatase [11]) is reported as 1500 nM and the Kinact [6] is reported as 0.13 min⁻¹. For the same compound, the Ki (Steryl-sulfatase [12]) was 1500 nM, the Ratio [7] was 1 ×10⁵ /M/min and the Ki (Steryl-sulfatase [9]) was 1500 nM.
`C[C@]12CC[C@@H]3c4ccc(O)c([N+](=O)[O-])c4CC[C@H]3[C@@H]1CC[C@@H]2O` showed an IC50 (Steryl-sulfatase [10]) of 2800 nM.
With `C[C@]12CC[C@@H]3c4cc(Br)c(O)c(C=O)c4CC[C@H]3[C@@H]1CCC2=O` the “Inhibition activity (active/inactive)” value [4] was “inactive”, the inhibition [5] was “inactive” and the IC50 (Steryl-sulfatase [10]) was 145000 nM.
`C[C@]12CC[C@@H]3c4ccc(O)c([N+](=O)[O-])c4CC[C@H]3[C@@H]1CCC2=O` gave a Ki (Steryl-sulfatase [13]) of 1400 nM and an IC50 (Steryl-sulfatase [10]) of 2400 nM.
For `C[C@]12CC[C@@H]3c4ccc(C=O)cc4CC[C@H]3[C@@H]1CCC2=O`, the “Inhibition activity (active/inactive)” value [4] was “inactive” and the inhibition [5] was “inactive”.
Work on `C[C@]12CC[C@@H]3c4ccc(O)c(CO)c4CC[C@H]3[C@@H]1CCC2=O` yielded an inhibition [1] of 46%.
Work on `C[C@]12CC[C@@H]3c4cc(Br)c(O)cc4CC[C@H]3[C@@H]1CCC2=O` yielded an IC50 (Steryl-sulfatase [10]) of 40000 nM.
`C[C@]12CC[C@@H]3c4ccc(O)c(Br)c4CC[C@H]3[C@@H]1CCC2=O` gave an IC50 (Steryl-sulfatase [10]) of 4800 nM.
Compound `C[C@]12CC[C@@H]3c4cc([N+](=O)[O-])c(O)cc4CC[C@H]3[C@@H]1CCC2=O` has an IC50 (Steryl-sulfatase [10]) of 17000 nM.
In the case of `C[C@]12CC[C@@H]3c4cc(C=O)c(O)c(C=O)c4CC[C@H]3[C@@H]1CCC2=O`, the solubility [14] is reported as “soluble”, the “Inhibition activity (active/inactive)” value [4] is reported as “inactive” and the IC50 (Steryl-sulfatase [10]) is reported as 224000 nM.
For `C[C@]12CC[C@@H]3c4cc([N+](=O)[O-])c(O)c([N+](=O)[O-])c4CC[C@H]3[C@@H]1CCC2=O`, the IC50 (Steryl-sulfatase [10]) was 26000 nM.
`C[C@]12CC[C@@H]3c4ccc(O)c(F)c4CC[C@H]3[C@@H]1CC[C@@]2(O)Cc1ccccc1` gave a Ki (Steryl-sulfatase [15]) of 90 nM and a Ki (Steryl-sulfatase [10]) of 30 nM.
`C[C@]12CC[C@@H]3c4cc(C=O)c(O)cc4CC[C@H]3[C@@H]1CC[C@@]2(O)Cc1ccccc1` gave an inhibition [16] of 15%.
Compound `C[C@]12CC[C@@H]3c4ccc(O)c(F)c4CC[C@H]3[C@@H]1CCC2=O` has an IC50 (Steryl-sulfatase [10]) of 3300 nM.
Compound `C[C@]12CC[C@@H]3c4ccc(O)cc4CC[C@H]3[C@@H]1CC[C@@]2(O)Cc1ccccc1` has a Ki (Steryl-sulfatase [10]) of 250 nM.
For `C[C@]12CC[C@@H]3c4cc(C=O)c(O)cc4CC[C@H]3[C@@H]1CCC2=O`, the “Inhibition activity (active/inactive)” value [4] was “inactive” and the inhibition [5] was “inactive”.
With `C[C@]12CC[C@@H]3c4cc([N+](=O)[O-])c(O)c(C=O)c4CC[C@H]3[C@@H]1CCC2=O` the “Inhibition activity (active/inactive)” value [4] was “inactive”, the inhibition [5] was “inactive” and the inhibition [17] was under 50%.
With `C[C@]12CC[C@@H]3c4ccc(O)c(C(=O)O)c4CC[C@H]3[C@@H]1CCC2=O` the IC50 (Steryl-sulfatase [10]) was 215000 nM.
